Screening results from PubChem BioAssay.
A selection: hits, their analogues and other compounds. The true share with any hit is near 2.7%.
sdo1 growth: sdo1-depleted yeast growth rescue. S. cerevisiae sdo1-depleted JHY4D growth rescue, OD600 30 h; hits give high values; pdr5 snq2 efflux-pump mutant strain. z-score at 10 µM. 0.21% of 140,000 active. AID 817;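 active means z-score above 3 at both the 24 hr and the 30 hr optical density reads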
BB579 growth dn: chemicals that inhibit yeast BB579 growth in restrictive medium (lifespan-shortening candidates); S. cerevisiae BB579 growth, OD615, 48 h; inhibition, % at 10 µM; 0.51% of 140,000 active; AID 804;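 active means inhibition above a set limit, 3 SD over the mean compound inhibition, cut at about 44% in these data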
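Assay system: S. cerevisiae DeaD strain BB579 yeast. Medium: CSMM-D restrictive synthetic medium containing dextrose (glucose). Times: 4 h cell preincubation, 48 h compound exposure, 30 °C humidified. Signal: OD615 turbidity measurement. Benchmarks: positive control amphotericin B 10 µg/mL.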
Yeast lifespan up: yeast lifespan extension. 0.68% of 130,000 active. inhibition of the nicotinamide effect, % at 10 µM. S. cerevisiae growth with nicotinamide, OD615; deaD strain in restrictive glucose medium;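 active means inhibition above a set limit, placed 3 SD over the median of all compounds, cut at about 26% in these data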
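Assay system: DeaD-strain S. cerevisiae. Medium: CSMM-D glucose medium, restrictive. Reagent: nicotinamide, 1.5 mM, co-present with compound. Compound: 10 µM single point, 0.25% DMSO. Schedule: culture preincubation 4 h, compound exposure 48 h, both 30 °C. Detection: absorbance at 615 nm.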
RAM inhibit: inhibitors of the yeast RAM network. S. cerevisiae dse1pr::URA3 reporter, 5-FOA growth OD615, 2 d; analog-sensitive cbk1-as2 kinase mutant strain. inhibition, % at 50 µM. 1.8% of 190,000 active. AID 868;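 active means inhibition above a set limit, 3 SD over mean compound inhibition, cut at about 8.4% in these data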;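 further: inhibition rescues growth on 5-FOA so higher OD means more RAM inhibition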
SDO1 rescue DR: confirmation of growth rescue in SDO1-depleted yeast, bone marrow failure. OD recovery (concentration not given with the values). S. cerevisiae JHY4D (SDO1-depleted) growth rescue, OD600, 30 h; hits give high values; efflux-deficient strain, SNQ2 and PDR5 mutated. 44% of 440 active. shares compounds with sdo1 growth;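 active means yeast growth recovered at 30 hours, either rising with dose fitted slope above 0.001 or with average optical density gain above 0.07, some results past the limit were not filed as active; inactive means growth falling with dose or no effect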
Large screens that a line does not name were inactive (follow-up assays come after a bar, where shown); ! = not active in a repeat.

O=C(Cc1ccccc1)N/N=C/c1ccc2cccc(O)c2n1	none (no result: sdo1 growth, BB579 growth dn, Yeast lifespan up)
COc1cc(NC(=S)NC(=O)c2ccco2)ccc1NC(=O)C(C)C	none (no result: sdo1 growth, BB579 growth dn, Yeast lifespan up)
COc1ccccc1NC(=O)N1C2CCCC1CC(NC(=O)c1ccccc1)C2 (stereo not given)	none (no result: sdo1 growth, BB579 growth dn, Yeast lifespan up)
Cn1nc(OC(=O)Nc2ccccc2)cc1C(F)(F)F	sdo1 growth 3.29! | SDO1 rescue DR 0.0766
O=c1ccc(OCCOc2ccccc2)nn1-c1ccccc1	sdo1 growth 12 | SDO1 rescue DR 0.082
O=C(Nc1cccc(S(=O)(=O)N2CCCCC2)c1)c1ccccc1NS(=O)(=O)c1ccc(F)cc1	none
O=C(N/N=C/c1ccc2c(c1)OCO2)C(O)c1ccccc1 (stereo not given)	none
CCN(CC)S(=O)(=O)c1cc(C(=O)Nc2cccnc2)ccc1Cl	sdo1 growth 3.27 | SDO1 rescue DR 0.0929
CC(C)NC(=O)C1CCCN(S(C)(=O)=O)C1 (stereo not given)	none | SDO1 rescue DR inactive
CCn1cc(S(=O)(=O)c2ccc(C)cc2)[nH]c1=O	none (no result: sdo1 growth, BB579 growth dn, Yeast lifespan up)
COc1ccc(Cl)cc1NC(=S)N(Cc1ccc(C(=O)O)cc1)Cc1ccc(OC)c(OC)c1	none (no result: sdo1 growth, BB579 growth dn, Yeast lifespan up)
CC(=O)c1sc(NC(=O)c2cc3c(C)nn(-c4ccccc4)c3s2)nc1C	sdo1 growth 4.03 | SDO1 rescue DR 0.109
COc1ccc(CCNC(=O)CC(NS(=O)(=O)c2ccc(NC(C)=O)cc2)C(C)C)cc1OC (stereo not given)	none | SDO1 rescue DR inactive
CN(C)/C=C/c1oc2ccc(O)cc2c1[N+](=O)[O-]	none (no result: sdo1 growth, BB579 growth dn, Yeast lifespan up)
Cc1cc(O)c(-c2cc(C(=O)Nc3ccc(S(=O)(=O)N4CCOCC4)cc3)[nH]n2)cc1C	none | SDO1 rescue DR 0.091
CC(C)c1ccc(/C=N/NC(=O)c2c(Cl)cnn2C)cc1	sdo1 growth 5.07 | SDO1 rescue DR 0.0909
COc1ccccc1OCC(=O)NNC(=O)c1ccoc1C	sdo1 growth 5.12 | SDO1 rescue DR inactive
COc1ccc(C(CC(=O)NCc2ccccc2)Sc2n[nH]c(-c3ccccc3)n2)cc1 (stereo not given)	none
COc1ccccc1NS(=O)(=O)c1ccc(NC(=O)c2ccncc2)cc1	none (no result: sdo1 growth, BB579 growth dn, Yeast lifespan up)
C#CCn1c(=NC(=O)c2ccc(S(=O)(=O)N3CCCc4ccccc43)cc2)sc2cc(S(N)(=O)=O)ccc21	none
CCc1c(C)sc(NC(=O)c2cccs2)c1C(=O)OC(C)C	none
N#Cc1ccccc1OCC(=O)OCC(=O)N1CCN(C(=O)c2ccco2)CC1	none (no result: sdo1 growth, BB579 growth dn, Yeast lifespan up)
COc1cc(N2C(=O)c3ccccc3C2=O)c(Cl)cc1C(=O)OCC(=O)N(C)C	none (no result: sdo1 growth, BB579 growth dn, Yeast lifespan up)
CCOC(=O)N1c2ccccc2Sc2ccccc21	none (no result: sdo1 growth, BB579 growth dn, Yeast lifespan up)
CC(=O)c1cc2c(cc1NS(=O)(=O)c1ccccc1F)OCO2	none (no result: sdo1 growth, BB579 growth dn, Yeast lifespan up)
CC1CC(CC(C)C(=O)NC(=S)Nc2ccc(S(N)(=O)=O)cc2)C(=O)O1 (stereo not given)	none (no result: sdo1 growth, BB579 growth dn, Yeast lifespan up)
CCOC(=O)C1CCCN(C(=O)Cc2ccc(C)cc2)C1 (stereo not given)	none | SDO1 rescue DR inactive
COCCCN1C(=O)C(O)=C(C(=O)c2ccco2)C1c1ccccc1 (stereo not given)	none | SDO1 rescue DR 0.097
CCOC(=O)N1CCN(CC(=O)Nc2cc(OC)c(OC)cc2C#N)CC1	none (no result: sdo1 growth, BB579 growth dn, Yeast lifespan up)
CC(C)NC1CS(=O)(=O)CC1O (stereo not given)	sdo1 growth 5.55, Yeast lifespan up 58.0 | SDO1 rescue DR 0.0945
CCCCCCCC(=O)NC(Nc1ccc(S(N)(=O)=O)cc1)C(Cl)(Cl)Cl (stereo not given)	sdo1 growth 3.12 | SDO1 rescue DR 0.104
COC(=O)C1CCN(C(=O)CCCOc2ccccc2)CC1	none | SDO1 rescue DR inactive
CCn1cc(C(=O)Nc2cccc(C)c2)c(=O)c2ccc(C)nc21	none (no result: sdo1 growth, BB579 growth dn, Yeast lifespan up)
COCCNC(=O)C(=O)NCC1OCCN1C(=O)c1ccc(Cl)cc1 (stereo not given)	sdo1 growth 11.1 | SDO1 rescue DR inactive
COc1cc(NC(=O)COC(=O)C=C(C)C)c(C)cc1[N+](=O)[O-]	none (no result: sdo1 growth, BB579 growth dn, Yeast lifespan up)
N#Cc1nc(-c2cccc3ccccc23)oc1NCCN1CCCCC1	sdo1 growth 11.5 | SDO1 rescue DR 0.097
O=C(CN1CCc2ccccc2C1)c1cccs1	sdo1 growth 5.57 | SDO1 rescue DR 0.096
Cc1n[nH]c(C)c1S(=O)(=O)N1CCCC(C(=O)Nc2ccc3c(c2)OCCO3)C1 (stereo not given)	none | SDO1 rescue DR 0.094
